experiment: Inhibitory activity against CDK4 using recombinant human cyclin D2-CDK4 complex expressed in sf9 cells
How it was run: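 Recombinant human cyclin D2–Cdk4, baculovirus-expressed in Sf9 cells and HPLC-purified; incubated with 50 µM ATP plus 0.5-1.5 µCi [33P]-ATP, 100 µM or 400 µM G1 peptide, in 20 mM Tris-HCl pH 7.4, 10 mM MgCl2, 4.5 mM 2-mercaptoethanol, 1 mM EGTA, 30 °C, 45 min.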

| Structure (SMILES) | IC50 [µM] |
| --- | --- |
| CN(C)c1cc(NC(=O)Nc2ccccc2)c2ccccc2n1 | 90 |
| O=C(NCc1ccccc1)Nc1cccc2ccc(O)cc12 | 410 |
| O=C(Nc1nccs1)Nc1cccc2ccc(O)cc12 | 23 |
| O=C(Nc1ccccn1)NC1CCCCC1 | > 100 |
| O=C(Nc1cccc2ccc(O)cc12)NC1CCCC1 | 150 |
| CC(C)NC(=O)Nc1cccc2ccc(O)cc12 | 220 |
| O=C(Nc1ccccn1)Nc1cccc2c1C(=O)NC2=O | 3.6 |
| O=C(Nc1ccccn1)Nc1cccc2c1-c1ccccc1C2=O | 0.1 |
| O=C(Nc1ccccn1)Nc1cccc2ccc(O)cc12 | 7.6 |
| O=C1NC(=O)C(=Cc2ccc3c(c2)OCO3)C(=O)N1 | 350 |
| O=C(Cc1ccccc1)Nc1cccc2ccc(O)cc12 | > 1000 |
| O=C(Nc1ccccn1)Nc1cccc2c1[C@H]1CCCN1C2=O | 0.042 |
| O=C(Nc1ccncc1)Nc1cccc2ccc(O)cc12 | 110 |
| Cc1[nH]c2ccccc2c1/C=C1/NC(=S)NC1=O | 14 |
| O=C(NCc1ccccc1)Nc1ccccn1 | > 100 |
| COc1nc(N)c(C#N)c(-c2ccc3c(c2)OCO3)c1C#N | 36 |
| Nc1nc(N)nc(C2=Cc3cc(Cl)ccc3OC2)n1 | 450 |

| Structure (SMILES) | IC50 [µM] |
| --- | --- |
| O=C(Nc1ccccn1)Nc1cccc2c1-c1cccn1C2=O | 0.034 |
| O=C(Nc1cc(-c2cccs2)ccn1)Nc1cccc2c1C1CCCN1C2=O (stereo not drawn) | 0.011 |
| O=C(Nc1ccccc1)Nc1ccccn1 | 100 |
| O=C(Nc1ccccn1)Nc1cccc2ncccc12 | 2.4 |
| CSc1ccc(NC(=O)Nc2cccc3c(O)cccc23)cc1 | 40 |
| O=C(Nc1ccc2c[nH]nc2c1)Nc1ccccn1 | 0.67 |
| O=C(Nc1ccccc1)Nc1cccc2ccc(O)cc12 | 120 |
| O=C(Nc1cccnc1)Nc1cccc2ccc(O)cc12 | 340 |
| O=C(Nc1ccccn1)Nc1cccc2c1[C@@H]1CCCN1C2=O | 0.19 |
| Cc1ccc(Cl)cc1NC(=O)Nc1cccc2ccc(O)cc12 | 44 |
| C=C(O)c1ccc2n1C(=O)c1cccc(NC(=O)Nc3ccccn3)c1-2 | 0.017 |
| CN(C)c1cc(NC(=O)Nc2cccc(Cl)c2)c2ccccc2n1 | 36 |
| O=C(Nc1ccc2ncccc2c1)Nc1ccc2ncccc2c1 | 77 |
| O=C1NC(=S)NC(=O)C1=Cc1c(O)ccc2ccccc12 | 100 |
| Nc1nc(O)c2nc(CNc3ccc(C(=O)O)cc3)cnc2n1 [PTEROIC ACID] | 16 |
| Nc1nc(N)c2nc(-c3ccccc3)c(N)nc2n1 [TRIAMTERENE] | 210 |

Source: ChEMBL document CHEMBL1134321, “Structure-based generation of a new class of potent Cdk4 inhibitors: new de novo design strategy and library design” (J Med Chem, 2001)
